Test results from ChEMBL document CHEMBL3272032, “Antifolate studies. Activities of 40 potential antimalarial compounds against sensitive and chlorguanide triazine resistant strains of folate-requiring bacteria and Escherichia coli” (J Med Chem, 1977).
Active and inactive are the calls of the source. The rule behind the calls is not given here.

Assays:
[1] = Antibacterial activity against chlorguanide triazine-resistant Pediococcus cerevisiae ATCC 808 assessed as reduction in growth; assay type: functional
How it was run: (§1)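 Folate-requiring strains grown in medium with folic acid, 0.002 µg/ml for S. faecium and 0.001 µg/ml for L. casei; P. cerevisiae given folinic acid, 0.001 µg/ml. Resistant substrains came from serial transfer in rising chlorguanide triazine, and the most resistant were used. Compounds tested up to 1000 µg/ml, or 100 µg/ml when supply was limited. Growth read as Klett turbidity; IC50 is the µM concentration giving 50% growth inhibition.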

Enterococcus faecium [2] = test: Fold increase in resistance, ratio of IC50 for chlorguanide triazine-resistant Streptococcus faecium ATCC 8043 to IC50 for sensitive Streptococcus faecium ATCC 8043; assay type: functional
How it was run: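 Resistant S. faecium substrain raised by serial transfer in increasing chlorguanide triazine. IC50 (µM, 50% growth inhibition by turbidity) was found for resistant and parent strains in folic acid (0.002 µg/ml) medium. Fold increase taken as IC50 resistant / IC50 sensitive.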

Plasmodium berghei [3] = test: Antimalarial activity against Plasmodium berghei infected in sc dosed mouse assessed as dose required to survivors for period of 60 days; assay type: functional
How it was run: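 Mice infected with a blood-induced P. berghei inoculum were given one subcutaneous dose in peanut oil. Survivors at 60 days counted as cured. The minimum curative dose is the lowest dose that cured any mouse.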

Enterococcus faecium [4] = test: Antibacterial activity against sensitive Streptococcus faecium ATCC 8043 assessed as reduction in growth in presence of 0.002 ug/ml folic acid; assay type: functional, organism-based
How it was run: (§2)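 Folate-requiring strains in the medium of the earlier assay method. Folic acid was 0.002 μg/ml for S. faecium and 0.001 μg/ml for L. casei. Turbidity read on a Klett-Summerson colorimeter. IC50 is the micromolar concentration reducing growth to 50% of control. Top concentration was 1000 μg/ml, or 100 μg/ml if supply was limited.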

Pediococcus [5] = test: Fold increase in resistance, ratio of IC50 for chlorguanide triazine-resistant Pediococcus cerevisiae ATCC 808 to IC50 for sensitive Pediococcus cerevisiae ATCC 808; assay type: functional
How it was run: (§3)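 Resistant substrains were made by serial transfer in rising concentrations of cycloguanil, and the most resistant isolate of each organism was used. Both strains were assayed turbidimetrically under identical conditions. FIR = IC50 of the resistant strain divided by IC50 of the sensitive parent.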

Escherichia coli [6] = test: Antibacterial activity against sensitive Escherichia coli ATCC 10536 assessed as reduction in growth; assay type: functional, organism-based
How it was run: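 Growth inhibition in Sahyun et al. medium plus 0.6% acid-hydrolyzed casein. Growth read as turbidity on a Klett-Summerson photoelectric colorimeter. IC50 is the micromolar concentration giving 50% growth inhibition. Top concentration was 1000 μg/ml, or 100 μg/ml when compound was limited.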

Enterococcus faecium [7] = test: Antibacterial activity against sensitive Streptococcus faecium ATCC 8043 assessed as reduction in growth; assay type: functional, organism-based; how it was run: as §1
Lacticaseibacillus casei [8] = test: Antibacterial activity against sensitive Lactobacillus casei ATCC 7469 assessed as reduction; assay type: functional, organism-based; how it was run: as §1
Enterococcus faecium [9] = test: Antibacterial activity against chlorguanide triazine-resistant Streptococcus faecium ATCC 8043 assessed as reduction in growth; assay type: functional, organism-based; how it was run: as §1
Pediococcus [10] = test: Antibacterial activity against sensitive Pediococcus cerevisiae ATCC 808 assessed as reduction in growth in presence of 0.001 ug/ml folinic acid; assay type: functional
How it was run: (§4)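 P. cerevisiae grown with folinic acid at 0.001 μg/ml in the earlier-described medium. Turbidity read on a Klett-Summerson colorimeter. IC50 is the micromolar concentration reducing growth to 50% of control. Top concentration was 1000 μg/ml, or 100 μg/ml when supply was limited.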

[11] = Antibacterial activity against sensitive Pediococcus cerevisiae ATCC 808 assessed as reduction; assay type: functional; how it was run: as §4
Plasmodium berghei [12] = test: Antimalarial activity against Plasmodium berghei infected in sc dosed mouse assessed as active dose required to increase of 100% in mean survival time; assay type: functional; settings: read-out: MED
How it was run: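 Mice received a standard blood-induced P. berghei inoculum and were then treated with one subcutaneous dose of compound suspended in peanut oil. The minimum active dose is the lowest dose that raised mean survival time by 100%.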

Lacticaseibacillus casei [13] = test: Fold increase in resistance, ratio of IC50 for chlorguanide triazine-resistant Lactobacillus casei ATCC 7469 to IC50 for sensitive Lactobacillus casei ATCC 7469; assay type: functional; how it was run: as §3
Lacticaseibacillus casei [14] = test: Antibacterial activity against chlorguanide triazine-resistant Lactobacillus casei ATCC 7469 assessed as reduction in growth; assay type: functional, organism-based; how it was run: as §1
Escherichia coli [15] = test: Antibacterial activity against sensitive Escherichia coli ATCC 10536 assessed as reduction in growth in presence of p-aminobenzoic acid; assay type: functional, organism-based
How it was run: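 Reversal test. Drug inhibition was challenged with PABA in Sahyun et al. medium plus 0.6% acid-hydrolyzed casein. Growth read as turbidity on a Klett-Summerson colorimeter. Scored as reversal or nonreversal of the drug inhibition.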

Lacticaseibacillus casei [16] = test: Antibacterial activity against sensitive Lactobacillus casei ATCC 7469 assessed as reduction in growth in presence of 0.001 ug/ml folic acid; assay type: functional, organism-based; how it was run: as §2

Structure (SMILES) | IC50 [1] [µM] | Ratio IC50 (Enterococcus faecium [2]) | MCD (Plasmodium berghei [3]) [mg/kg] | inhibition (Enterococcus faecium [4]) | Ratio IC50 (Pediococcus [5]) | IC50 (Escherichia coli [6]) [µM] | IC50 (Enterococcus faecium [7]) [µM] | IC50 (Lacticaseibacillus casei [8]) [µM] | IC50 (Enterococcus faecium [9]) [µM] | inhibition (Pediococcus [10]) | IC50 [11] [µM] | minimal effective dose (Plasmodium berghei [12]) [mg/kg] | Ratio IC50 (Lacticaseibacillus casei [13]) | IC50 (Lacticaseibacillus casei [14]) [µM] | inhibition (Escherichia coli [15]) | inhibition (Lacticaseibacillus casei [16])
CCN(CC)CCNc1nc(C(Cl)(Cl)Cl)nc2cc(Cl)ccc12 | 35 | 0.9 | 320 | Active | 1 | 50 | 76 | 30 | 67 | Active | 32 | 160 | 0.27 | 8 | Active | Active
NC1(C(=O)O)CCCC1 [CYCLOLEUCINE] |  |  | >640 |  |  | > 7700 | > 7700 | > 7700 | > 7700 |  | > 7700 | > 640 |  | > 7700 |  | 
CC1(C)N=C(N)N=C(N)N1OCc1ccc(Cl)c(Cl)c1 [CLOCIGUANIL] | 8.2 | 3800 | 20 | inactive | 59 | 7 | 0.0009 | 0.057 | 3.4 | inactive | 0.14 | 2.5 | 54 | 3.1 | Active | inactive
CCOC(=O)c1cnc(S)nc1O |  |  | 320 |  |  | > 5000 | > 5000 | 3000 | > 5000 |  | > 5000 | 40 | 0.19 | 574 |  | Active
Cc1ccccc1-c1nc2c(N)nc(N)nc2nc1N | 44 | 113 | 320 | inactive | 5 | 209 | 1.1 | 68 | 124 | inactive | 8.5 | 40 | 0.03 | 1.9 | Active | inactive
Nc1ccc(S(=O)(=O)Nc2nccs2)cc1 [SULFATHIAZOLE] |  |  | 160 |  |  | 7.8 | > 3900 | > 3900 | > 3900 |  | > 3900 | 40 |  | > 3900 | inactive | 
Nc1ccc(S(=O)(=O)Nc2ncccn2)cc1 [SULFADIAZINE] |  |  | 640 |  |  | 12 | > 4000 | > 4000 | > 4000 |  | > 4000 | 160 |  | > 4000 | inactive | 
CCN(CC)CCNc1nc(Nc2ccc(Cl)c(Cl)c2)nc2ccccc12 | 8.2 | 2 |  | Active | 1 | 11 | 31 | 12 | 61 | Active | 6.5 |  | 0.4 | 5 | Active | Active
COc1cc(NC(C)CCCN)c2ncccc2c1 (stereo not given) [PRIMAQUINE] | 540 | 3 | 160 | Active | 1 |  | 1200 | 630 | 3000 | Active | 580 | 40 | 2 | 1300 |  | Active
CCN(CC)CCCC(C)Nc1ccnc2cc(Cl)ccc12 (stereo not given) [CHLOROQUINE] | 2500 | 1 | 80 | Active | 1 |  | 6600 | 6400 | 7500 | Active | 2500 | 20 | 1 | 6000 |  | Active
Nc1ccc(S(=O)(=O)c2ccc(N)cc2)cc1 [DAPSONE] | > 400 |  | 40 |  | >4 | 137 | > 4000 | 314 | > 4000 | Active | 105 | 20 | 0.24 | 75 | inactive | Active
COc1nccnc1NS(=O)(=O)c1ccc(N)cc1 [SULFALENE] |  |  | 160 |  |  | 13.5 | > 3600 | 8200 | > 3600 |  | > 3600 | 40 | 1 | 8200 | inactive | 
